Published values from different studies.
Lines come from different studies, so protocols differ.
Target: Phosphatidylinositol 3-kinase catalytic subunit type 3 (PIK3C3, Homo sapiens, UniProt Q8NEB9)

| SMILES | assay | conditions | remaining binding [%] |
| --- | --- | --- | --- |
| CC1CCCN1c1nccc(-c2cnn3ncccc23)n1 (centres unmarked) | binding | 1 µM | 100 |
| O=C(Nc1c[nH]nc1C(=O)NC1CCNCC1)c1cc(F)cc(F)c1 | binding, competition with immobilised ligand | 1 µM | 90 |
| c1cncc(-c2cccc(Nc3nccc(NC4CCCCC4)n3)c2)c1 | binding, competition with immobilised ligand | 10 µM | 21 |
| O=C(c1ccc(Nc2nccc(-c3cc4ccccc4s3)n2)cc1)N1CCC(N2CCCC2)CC1 | binding, competition with immobilised ligand | 1 µM | 4.9 |
| CC1=C(C#N)C(c2ccc3c(c2)c(NC(=O)c2ccccc2C)nn3C)C(C#N)=C(C)N1 | cell-free assay, competition with immobilised ligand | 1 µM | 87 |
| CN(C)c1nccc(-c2cnn3ncccc23)n1 | binding | 1 µM | 100 |
| CO[C@@H](C)c1c(Nc2ccc([C@H](N(C)C(=O)C3CCS(=O)(=O)CC3)C(F)(F)F)cc2)cnc2cc(Cl)nn12 | cell-free assay, competition with immobilised ligand | 1 µM | 100 |
| O=C(c1ccc(Nc2ncc(Cl)c(-c3ccc(Cl)s3)n2)cc1)N1CCC(N2CCCC2)CC1 | binding, competition with immobilised ligand | 1 µM | 54 |
| C[C@@H](c1ccc(-n2cnc3c(N)ncnc32)cc1)N1CCc2nn(C)c(Cc3ccccc3)c2C1=O | binding, competition with immobilised ligand | 0.1 µM | 76 |
| O=C(NCCCN1CCOCC1)c1ccc(Nc2nccc(-c3cc4ccccc4s3)n2)cc1 | binding, competition with immobilised ligand | 1 µM | 0.6 |
| O=C(NC[C@@H]1[C@H]2CN(C(=O)OCc3cc(C(F)(F)F)cc(C(F)(F)F)c3)C[C@@H]12)c1ccc2[nH]nnc2c1 | cell-free assay, competition with immobilised ligand | 1 µM | 72 |
| N[C@H]1CCN(c2nccc(-c3cnn4ncccc34)n2)C1 | binding | 1 µM | 77 |
| O=S(=O)(NC1CCC(c2cc(F)ccc2F)(S(=O)(=O)c2ccc(Cl)cc2)CC1)C(F)(F)F (centres unmarked) | cell-free assay, competition with immobilised ligand | 1 µM | 100 |
| C=CC(=O)N1CCC(C(=O)NCC(=O)N2CCN(c3nc(-c4cnc(N)nc4C(F)F)nc(N4CCOCC4)n3)CC2)CC1 | binding, competition with immobilised ligand | 1 µM | 4.5 |
| CN(CCCC(F)(F)F)c1nccc(-c2cnn3ncccc23)n1 | binding | 1 µM | 100 |
| CNC(=O)[C@@H]1CC[C@@H](n2c(-c3ccc4cnccc4c3)nc3ccc(C(=O)NCc4cccc(C(N)=O)c4)cc32)C1 | binding, competition with immobilised ligand | 1 µM | 7.2 |
| Cc1c(NC(=O)c2cc(C(N)=O)nc3cc(F)ccc23)c(C(F)(F)F)nn1Cc1ccc(C(C)(C)C)cc1 | cell-free assay, competition with immobilised ligand | 1 µM | 100 |
| C[C@@H]1CCN(c2nccc(-c3cnn4ncccc34)n2)C1 | binding | 1 µM | 70 |
| O=C(N[C@H]1CCCCC/C=C\C2C[C@@]2(C(=O)O)NC(=O)[C@@H]2C[C@@H](Oc3ccncc3)CN2C1=O)OC1CCCC1 (some centres unmarked) | cell-free assay, competition with immobilised ligand | 1 µM | 100 |
| CN(C)c1nccc(-c2cnc3ncccn23)n1 | binding | 1 µM | 48 |
